According to ChEMBL document CHEMBL3098028, “Synthesis and in vitro and in vivo pharmacological evaluation of new 4-aminoquinoline-based compounds” (ACS Med Chem Lett, 2013):
In brackets after ≈: the same amount, converted by molar mass.

Experiments:
Mus musculus [1] = experiment: AUC (0 to infinity) in C57BL/6 mouse at 40 mg/kg, po; format: ADME, organism-based, Plasma; design: time infinity, dose 40 mg/kg, route oral; settings: in vivo
Summary of the method: (§1)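 Healthy male C57/BL6 mice received a single intravenous dose (2.5 or 5.0 mg/kg) or oral dose (20 or 40 mg/kg). Plasma concentrations were followed over time to give AUC0-∞ in min·μmol/L, alongside t1/2, CL, Vd, Vss, Cmax, Tmax and oral bioavailability. Values are means of five animals.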

Mus musculus [2] = experiment: AUC (0 to infinity) in C57BL/6 mouse at 5 mg/kg, iv; format: ADME, organism-based, Plasma; design: dose 5 mg/kg, route intravenous, time infinity; settings: in vivo; summary of the method: as §1
Liver microsome [3] = experiment: Drug metabolism in rat liver microsomes assessed as 2-(5-((4-chlorophenyl)(2-(7-chloroquinolin-4-ylamino)ethylamino)methyl)-1H-tetrazol-1-yl)-2-methylpropan-1-ol level at 5 uM after 1 hr by LC-MS/MS analysis; format: ADME
Liver microsome [4] = experiment: Drug metabolism in rat liver microsomes assessed as 4-(2-((1-tert-butyl-1H-tetrazol-5-yl)(4-chlorophenyl)methylamino)ethylamino)-7-chloroquinoline 1-oxide level at 5 uM after 1 hr by LC-MS/MS analysis; format: ADME
Liver microsome [5] = experiment: Drug metabolism in human liver microsomes assessed as 2-(5-((4-chlorophenyl)(2-(7-chloroquinolin-4-ylamino)ethylamino)methyl)-1H-tetrazol-1-yl)-2-methylpropan-1-ol level at 5 uM after 1 hr by LC-MS/MS analysis; format: ADME
Liver microsome [6] = experiment: Drug metabolism in human liver microsomes assessed as 4-(2-((1-tert-butyl-1H-tetrazol-5-yl)(4-chlorophenyl)methylamino)ethylamino)-7-chloroquinoline 1-oxide level at 5 uM after 1 hr by LC-MS/MS analysis; format: ADME
[7] = Drug metabolism in hepatocytes (unknown origin) assessed as 4-(2-((1-tert-butyl-1H-tetrazol-5-yl)(4-chlorophenyl)methylamino)ethylamino)-7-chloroquinoline 1-oxide level at 5 uM after 6 hrs by LC-MS/MS analysis; format: ADME, cell-based, Hepatocyte
Cytochrome P450 2E1 = Cytochrome P450 2E1 (Homo sapiens, UniProt P05181); experiment: Inhibition of CYP2E1 in human liver microsomes assessed as chlorzoxazone 6-hydroxylation after 20 mins by LC-MS/MS analysis; format: ADME
Cytochrome P450 2B6 = molecular target: T1, Cytochrome P450 2B6 (Homo sapiens, UniProt P20813); experiment: Inhibition of CYP2B6 in human liver microsomes assessed as bupropion hydroxylation after 20 mins by LC-MS/MS analysis; format: ADME
T1 sequence (P20813 whole entry): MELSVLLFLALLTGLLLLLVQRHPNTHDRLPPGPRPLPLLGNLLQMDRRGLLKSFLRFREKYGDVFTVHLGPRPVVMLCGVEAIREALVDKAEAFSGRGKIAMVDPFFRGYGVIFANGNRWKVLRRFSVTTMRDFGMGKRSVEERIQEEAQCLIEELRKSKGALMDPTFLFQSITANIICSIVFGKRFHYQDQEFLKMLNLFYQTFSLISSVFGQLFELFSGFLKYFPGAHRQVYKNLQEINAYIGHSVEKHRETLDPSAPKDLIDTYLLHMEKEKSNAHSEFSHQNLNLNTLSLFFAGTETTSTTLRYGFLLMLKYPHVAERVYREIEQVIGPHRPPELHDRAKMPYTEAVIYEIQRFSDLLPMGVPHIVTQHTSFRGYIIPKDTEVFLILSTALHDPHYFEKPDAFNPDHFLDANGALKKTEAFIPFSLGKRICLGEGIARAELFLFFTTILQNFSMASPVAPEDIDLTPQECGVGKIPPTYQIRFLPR

Cytochrome P450 1A2 = molecular target: T2, Cytochrome P450 1A2 (Homo sapiens, UniProt P05177); experiment: Inhibition of CYP1A2 in human liver microsomes assessed as phenacetin O-deethylation after 20 mins by LC-MS/MS analysis; format: ADME
T2 sequence (P05177 whole entry): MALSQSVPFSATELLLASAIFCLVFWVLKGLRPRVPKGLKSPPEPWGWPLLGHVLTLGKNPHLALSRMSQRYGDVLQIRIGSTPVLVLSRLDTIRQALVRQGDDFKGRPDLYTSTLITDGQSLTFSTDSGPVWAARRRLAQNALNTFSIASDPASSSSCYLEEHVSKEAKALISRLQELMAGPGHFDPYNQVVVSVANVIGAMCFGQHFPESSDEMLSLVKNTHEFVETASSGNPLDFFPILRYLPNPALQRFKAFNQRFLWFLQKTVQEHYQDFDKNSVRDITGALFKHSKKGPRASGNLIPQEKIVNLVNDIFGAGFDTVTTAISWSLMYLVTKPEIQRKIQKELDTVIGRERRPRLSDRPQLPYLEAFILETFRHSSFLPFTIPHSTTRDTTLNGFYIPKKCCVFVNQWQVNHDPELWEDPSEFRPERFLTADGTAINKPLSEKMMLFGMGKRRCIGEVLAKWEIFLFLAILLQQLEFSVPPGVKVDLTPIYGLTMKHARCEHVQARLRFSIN

Cytochrome P450 3A4 = Cytochrome P450 3A4 (Homo sapiens, UniProt P08684); experiment: Inhibition of CYP3A4 in human liver microsomes assessed as midazolam 1'-hydroxylation and testosterone 6beta-hydroxylation after 20 mins by LC-MS/MS analysis; format: ADME
Cytochrome P450 2D6 = Cytochrome P450 2D6 (Homo sapiens, UniProt P10635); experiment: Inhibition of CYP2D6 in human liver microsomes assessed as bufuralol 1'-hydroxylation after 20 mins by LC-MS/MS analysis; format: ADME
Cytochrome P450 2C9 = Cytochrome P450 2C9 (Homo sapiens, UniProt P11712); experiment: Inhibition of CYP2C9 in human liver microsomes assessed as diclofenac 4'-hydroxylation after 20 mins by LC-MS/MS analysis; format: ADME
[8] = Kinetic solubility of the compound in 0.01 M HCl at pH 2 after 2 hrs by HPLC analysis; format: physicochemical; settings: read-out: Kinetic_solubility
[9] = Kinetic solubility of the compound in phosphate buffered saline at pH 7.4 after 2 hrs by HPLC analysis; format: physicochemical; settings: read-out: Kinetic_solubility
Plasmodium falciparum [10] = experiment: Antiplasmodial activity against chloroquine-resistant Plasmodium falciparum W2 after 24 hrs by [3H]hypoxanthine incorporation assay; format: functional, organism-based
Summary of the method: (§2)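 Antiplasmodial testing was done at the Swiss Tropical and Public Health Institute. Chloroquine, the reference drug, was tested as its diphosphate salt.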

Plasmodium falciparum [11] = experiment: Antiplasmodial activity against chloroquine-resistant Plasmodium falciparum K1 after 24 hrs by [3H]hypoxanthine incorporation assay; format: functional, organism-based; summary of the method: as §2
Plasmodium falciparum [12] = experiment: Antiplasmodial activity against chloroquine-sensitive Plasmodium falciparum 3D7 after 24 hrs by [3H]hypoxanthine incorporation assay; format: functional, organism-based; summary of the method: as §2

Sequence of Cytochrome P450 2C9 (P11712 whole entry): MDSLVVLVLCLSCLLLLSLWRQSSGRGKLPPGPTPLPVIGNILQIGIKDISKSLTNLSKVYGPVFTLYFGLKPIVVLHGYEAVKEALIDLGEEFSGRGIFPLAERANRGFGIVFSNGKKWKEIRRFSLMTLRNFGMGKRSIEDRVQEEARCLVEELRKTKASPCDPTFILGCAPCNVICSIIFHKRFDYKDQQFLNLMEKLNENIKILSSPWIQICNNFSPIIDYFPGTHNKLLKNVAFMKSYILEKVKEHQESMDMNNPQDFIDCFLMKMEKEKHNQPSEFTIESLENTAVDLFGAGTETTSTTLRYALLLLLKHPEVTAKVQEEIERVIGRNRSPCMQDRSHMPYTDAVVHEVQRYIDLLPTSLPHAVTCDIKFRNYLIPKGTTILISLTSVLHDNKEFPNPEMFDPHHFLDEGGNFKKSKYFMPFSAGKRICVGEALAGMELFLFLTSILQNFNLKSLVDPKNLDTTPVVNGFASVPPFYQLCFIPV
Sequence of Cytochrome P450 2D6 (P10635 whole entry): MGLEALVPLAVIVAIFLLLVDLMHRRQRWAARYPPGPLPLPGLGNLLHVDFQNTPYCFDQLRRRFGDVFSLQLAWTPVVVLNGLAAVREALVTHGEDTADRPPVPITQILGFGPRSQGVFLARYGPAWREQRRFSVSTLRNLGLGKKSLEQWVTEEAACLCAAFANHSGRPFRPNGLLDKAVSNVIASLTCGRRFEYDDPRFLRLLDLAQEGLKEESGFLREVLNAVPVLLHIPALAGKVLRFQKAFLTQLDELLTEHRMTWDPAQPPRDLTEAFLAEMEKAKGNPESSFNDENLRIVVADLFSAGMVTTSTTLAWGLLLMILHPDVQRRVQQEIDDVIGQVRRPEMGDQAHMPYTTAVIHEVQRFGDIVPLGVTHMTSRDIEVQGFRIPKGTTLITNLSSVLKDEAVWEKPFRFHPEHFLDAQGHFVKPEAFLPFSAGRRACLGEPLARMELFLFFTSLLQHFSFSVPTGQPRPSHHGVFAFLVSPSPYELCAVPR
Sequence of Cytochrome P450 3A4 (P08684 whole entry): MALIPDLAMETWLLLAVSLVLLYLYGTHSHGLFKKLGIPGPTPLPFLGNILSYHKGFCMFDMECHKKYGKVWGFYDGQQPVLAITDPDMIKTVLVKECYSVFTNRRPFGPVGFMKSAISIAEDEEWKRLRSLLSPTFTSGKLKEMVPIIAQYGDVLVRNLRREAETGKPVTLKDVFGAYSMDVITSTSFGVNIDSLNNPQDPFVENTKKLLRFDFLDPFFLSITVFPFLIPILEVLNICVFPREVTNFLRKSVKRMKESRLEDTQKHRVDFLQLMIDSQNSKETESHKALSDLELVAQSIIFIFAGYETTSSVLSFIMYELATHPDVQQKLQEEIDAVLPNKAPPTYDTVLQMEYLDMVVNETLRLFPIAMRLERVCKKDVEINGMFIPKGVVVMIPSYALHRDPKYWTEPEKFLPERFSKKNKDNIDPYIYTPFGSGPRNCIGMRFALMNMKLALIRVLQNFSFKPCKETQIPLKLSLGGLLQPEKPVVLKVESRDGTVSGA
Sequence of Cytochrome P450 2E1 (P05181 whole entry): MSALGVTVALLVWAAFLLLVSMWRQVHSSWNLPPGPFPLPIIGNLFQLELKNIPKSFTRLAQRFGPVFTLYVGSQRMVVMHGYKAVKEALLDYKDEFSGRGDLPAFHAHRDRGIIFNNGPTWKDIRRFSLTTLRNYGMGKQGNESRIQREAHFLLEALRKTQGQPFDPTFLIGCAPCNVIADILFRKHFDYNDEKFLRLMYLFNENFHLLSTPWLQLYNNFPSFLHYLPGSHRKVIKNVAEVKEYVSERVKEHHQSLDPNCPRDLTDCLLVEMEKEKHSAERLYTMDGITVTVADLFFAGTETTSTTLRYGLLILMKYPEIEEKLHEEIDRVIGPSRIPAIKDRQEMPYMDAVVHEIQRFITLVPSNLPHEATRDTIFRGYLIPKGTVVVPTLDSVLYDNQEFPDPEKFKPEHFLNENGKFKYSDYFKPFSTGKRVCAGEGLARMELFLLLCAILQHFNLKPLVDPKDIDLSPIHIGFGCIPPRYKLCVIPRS

Compound: CC(C)(C)n1nnnc1C(NCCNc1ccnc2cc(Cl)ccc12)c1ccc(Cl)cc1 (stereo not drawn)
- AUC (Mus musculus [1]): 541 µmol·min/L
- AUC (Mus musculus [2]): 221 µmol·min/L
- Drug metabolism (Liver microsome [3]): Active
- Drug metabolism (Liver microsome [4]): Active
- Drug metabolism (Liver microsome [5]): Active
- Drug metabolism (Liver microsome [6]): Active
- Drug metabolism [7]: Active
- IC50 (Cytochrome P450 2E1): > 20000 nM
- IC50 (Cytochrome P450 2B6): > 20000 nM
- IC50 (Cytochrome P450 1A2): > 20000 nM
- IC50 (Cytochrome P450 3A4): 80 nM
- IC50 (Cytochrome P450 2D6): 4000 nM
- IC50 (Cytochrome P450 2C9): 8910 nM
- solubility kinetic at 2 h [8]: > 200 µM
- solubility kinetic at 2 h [9]: 6.88 µM (≈ 3.24 µg/mL)
- IC50 (Plasmodium falciparum [10]): 25.5 nM
- IC50 (Plasmodium falciparum [11]): 1 nM
- IC50 (Plasmodium falciparum [12]): 2 nM
